Tests used:
[1] = AUC(last) in rat at 5 mg/kg, po; format: ADME, organism-based; design: dose 5 mg/kg, time 0 - last, route oral; conditions: in vivo
Procedure, shortened: (§1)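 Oral dosing in rat at 5 mg/kg in PEG 400/ethanol (90:10 v/v) vehicle.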

[2] = Cmax in rat at 5 mg/kg, po; format: ADME, organism-based; design: dose 5 mg/kg, route oral; conditions: in vivo; procedure, shortened: as §1
[3] = Permeability of compound at pH 5.5 by PAMPA; format: ADME; conditions: read-out: permeability
Procedure, shortened: (§2)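 Passive permeability by PAMPA at pH 7.4 and pH 5.5, reported in nm/s.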

[4] = Permeability of compound at pH 7.4 by PAMPA; format: ADME; conditions: read-out: permeability; procedure, shortened: as §2
[5] = Volume of distribution at steady state in rat at 1 mg/kg, iv; format: ADME, organism-based; conditions: in vivo, read-out: Vdss
Procedure, shortened: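 Intravenous dosing in rat at 1 mg/kg. Plasma clearance and volume of distribution were determined.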

Liver [6] = assay: Drug level in Aroclor-1254-induced rat liver S9 fraction treated with 1-(4-methoxy-7-(3-methyl-1H-1,2,4-triazol-1-yl)-1H-pyrrolo[2,3-c]pyridin-3-yl)-2-(5-(pyridin-2-yl)-3,4-dihydroisoquinolin-2(1H)-yl)ethane-1,2-dione assessed as compound formation incubated at 37 degC for 4.5 hrs; format: ADME, subcellular; conditions: s9, 4.5 h
Liver [7] = assay: Drug metabolism in Aroclor-1254-induced rat liver S9 fraction assessed as 1-(1-hydroxy-5-(pyridin-2-yl)-3,4-dihydroisoquinolin-2(1H)-yl)-2-(4-methoxy-7-(3-methyl-1H-1,2,4-triazol-1-yl)-1H-pyrrolo[2,3-c]pyridin-3-yl)ethane-1,2-dione formation incubated at 37 degC for 4.5 hrs; format: ADME, subcellular; conditions: s9, 4.5 h

AUC(0-t) [1] [µM·h] | Cmax [2] [µM] | Papp [3] [×10⁻⁶ cm/s] | Structure (SMILES) | other results
52 | 6.4 | – | COc1cnc(-n2cnc(C)n2)c2[nH]cc(C(=O)C(=O)N3CCN(C(=O)c4ccccc4)CC3)c12 | –
– | – | 3.2 | COc1cnc(-c2cc(C(=O)O)[nH]n2)c2[nH]cc(C(=O)C(=O)N3CCc4c(cccc4-c4ccccn4)C3)c12 | –
41 | 10 | 24.4 | COc1cnc(-n2cnc(C)n2)c2[nH]cc(C(=O)C(=O)N3CCc4c(ncnc4-c4ccccn4)C3)c12 | Papp [4]: 29.4 ×10⁻⁶ cm/s; Vd [5]: 0.33 L/kg
– | – | – | COc1cnc(-n2cnc(C)n2)c2[nH]cc(C(=O)C(=O)N3CCc4c(-c5ccccn5)cccc4C3O)c12 (stereo not given) | Drug metabolism (Liver [6]): metabolite_detected
– | – | – | COc1cnc(-n2cnc(C)n2)c2[nH]cc(C(=O)C(=O)N3CCc4c(cccc4-c4ccccn4)C3)c12 | Drug metabolism (Liver [7]): metabolite_detected
